Active and inactive are the calls of the source.
Key:
Rattus norvegicus [1] = assay: Neurotoxicity in Sprague-Dawley rat assessed as […] at 30 mg/kg, po after 1 hr […]; assay type: toxicity, organism-based; set-up: dose 30 mg/kg, route oral; conditions: in vivo
Mus musculus [2] = assay: Anticonvulsant activity in albino CF1 mouse assessed as protection against maximal electroshock-induced seizures at 100 mg/kg, ip after 0.5 hr; assay type: functional, organism-based; set-up: dose 100 mg/kg
Outline: (§1)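 Male albino CF No. 1 mice (18–25 g) dosed ip at 30, 100 and 300 mg/kg in saline or 0.5% methylcellulose, tested 15, 30, 60 and 240 min after dosing. Maximal electroshock seizures elicited with 60-cycle alternating current. Scored as animals protected/animals tested, small qualitative groups.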

Rattus norvegicus [3] = assay: Neurotoxicity in Sprague-Dawley rat assessed as […] at 30 mg/kg, po after 0.25 hr […]; assay type: toxicity, organism-based; set-up: dose 30 mg/kg, route oral; conditions: in vivo
Mus musculus [4] = assay: Anesthetic activity in […] assessed as latency in response to thermal stimuli administered as 2% solution, sc measured after 15 mins by modified tail immersion test; assay type: functional, albino CF1
Rattus norvegicus [5] = assay: Anticonvulsant activity in Sprague-Dawley rat assessed as protection against maximal electroshock-induced seizures at 30 mg/kg, po after 4 hrs; assay type: functional, organism-based; set-up: dose 30 mg/kg
Outline: (§2)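 Male Sprague-Dawley rats (100–150 g), compound given orally at 30 mg/kg, dissolved in saline or suspended in 0.5% methylcellulose. Maximal electroshock seizures elicited with 60-cycle alternating current. Result recorded as number protected/number tested at each time point.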

Rattus norvegicus [6] = assay: Neurotoxicity in Sprague-Dawley rat assessed as minimal motor impairment at 30 mg/kg, po after 0.5 hr by rotorod test; assay type: toxicity, organism-based; set-up: dose 30 mg/kg, route oral; conditions: in vivo
Rattus norvegicus [7] = assay: Neurotoxicity in Sprague-Dawley rat assessed as minimal motor impairment at 30 mg/kg, po after 4 hrs by rotorod test; assay type: toxicity, organism-based; set-up: dose 30 mg/kg, route oral; conditions: in vivo
Rattus norvegicus [8] = assay: Anticonvulsant activity in Sprague-Dawley rat assessed as protection against maximal electroshock-induced seizures at 30 mg/kg, po after 1 hr; assay type: functional, organism-based; set-up: dose 30 mg/kg; outline: as §2
Mus musculus [9] = assay: Anticonvulsant activity in albino CF1 mouse assessed as protection against maximal electroshock-induced seizures at 100 mg/kg, ip after 4 hrs; assay type: functional, organism-based; set-up: dose 100 mg/kg; outline: as §1
Rattus norvegicus [10] = assay: Anticonvulsant activity in Sprague-Dawley rat assessed as protection against maximal electroshock-induced seizures at 30 mg/kg, po after 2 hrs; assay type: functional, organism-based; set-up: dose 30 mg/kg; outline: as §2
Mus musculus [11] = assay: Neurotoxicity in albino CF1 mouse assessed as minimal motor impairment at 100 mg/kg, ip after 0.5 hr by rotorod test; assay type: toxicity, organism-based; set-up: dose 100 mg/kg, route intraperitoneal; conditions: in vivo
Outline: (§3)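 Rotarod in male CF No. 1 mice after ip dosing (30, 100, 300 mg/kg; saline or 0.5% methylcellulose) at 15–240 min. Knurled plastic rod, 1-inch diameter, 6 rpm. Toxicity means failing to stay on for 1 min on three successive attempts. Recorded as toxic/tested.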

Rattus norvegicus [12] = assay: Anticonvulsant activity in Sprague-Dawley rat assessed as protection against maximal electroshock-induced seizures at 30 mg/kg, po after 0.5 hr; assay type: functional, organism-based; set-up: dose 30 mg/kg; outline: as §2
Mus musculus [13] = assay: Anticonvulsant activity in albino CF1 mouse assessed as protection against maximal electroshock-induced seizures at 300 mg/kg, ip after 0.5 hr; assay type: functional, organism-based; set-up: dose 300 mg/kg; outline: as §1
Rattus norvegicus [14] = assay: Neurotoxicity in Sprague-Dawley rat assessed as […] at 30 mg/kg, po after 2 hrs […]; assay type: toxicity, organism-based; set-up: dose 30 mg/kg, route oral; conditions: in vivo
Mus musculus [15] = assay: Analgesic activity in albino CF1 mouse assessed as inhibition of heat-induced paw licking or jumping behaviour administered after 30 mins prior heat challenge by hot plate method; assay type: functional
Mus musculus [16] = assay: Neurotoxicity in albino CF1 mouse assessed as minimal motor impairment at 300 mg/kg, ip after 4 hrs by rotorod test; assay type: toxicity, organism-based; set-up: dose 300 mg/kg, route intraperitoneal; conditions: in vivo; outline: as §3
Rattus norvegicus [17] = assay: Anticonvulsant activity in Sprague-Dawley rat assessed as protection against maximal electroshock-induced seizures at 30 mg/kg, po after 0.25 hr; assay type: functional, organism-based; set-up: dose 30 mg/kg; outline: as §2
Mus musculus [18] = assay: Anticonvulsant activity in albino CF1 mouse assessed as protection against maximal electroshock-induced seizures at 300 mg/kg, ip after 4 hrs; assay type: functional, organism-based; set-up: dose 300 mg/kg; outline: as §1
Mus musculus [19] = assay: Anesthetic activity in albino CF1 mouse assessed as latency in response to thermal stimuli administered as 1% solution, sc measured after 15 mins by modified tail immersion test; assay type: functional
Outline: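 Male Albino Swiss (CD-1) mice, 6-8 per group, tested at 1% and 2% compound concentration. Tail distal 3 cm immersed in water at 50 ± 0.5 °C 15 min after treatment. Tail-withdrawal latency recorded with a 20 s cutoff. Value is % difference in latency vs vehicle-treated mice. Mean ± SEM, Student's t-test.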

Mus musculus [20] = assay: Anticonvulsant activity in albino CF1 mouse assessed as protection against subcutaneous metrazol-induced seizures at 30 to 300 mg/kg, ip after 0.5 to 4 hrs; assay type: functional, organism-based
Outline: (§4)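 CF No. 1 male mice dosed ip at 30, 100 or 300 mg/kg (saline or 0.5% methylcellulose), then given pentetrazole 85 mg/kg sc as 0.5% solution in posterior midline. Watched 30 min. Protection means no threshold seizure (single clonic spasm episode of at least 5 s). Expressed as protected/tested.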

Mus musculus [21] = assay: […] activity in ip dosed albino CF1 mouse assessed as inhibition of phenylbenzoquinone-induced writhing administered after 30 mins prior challenge; assay type: functional
Outline: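 Male Albino Swiss (CD-1) mice, 6-8 per dose. Compound given ip in 0.5% methylcellulose. 30 min later, 0.25 ml of 0.02% phenylbenzoquinone injected. After 5 min, writhes counted over 10 min. % effect = (vehicle mean − drug mean)/vehicle mean × 100. ED50 derived; Student's t-test.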

Mus musculus [22] = assay: Neurotoxicity in albino CF1 mouse assessed as minimal motor impairment at 300 mg/kg, ip after 0.5 hr by rotorod test; assay type: toxicity, organism-based; set-up: dose 300 mg/kg, route intraperitoneal; conditions: in vivo; outline: as §3
Mus musculus [23] = assay: Neurotoxicity in albino CF1 mouse assessed as minimal motor impairment at 100 mg/kg, ip after 4 hrs by rotorod test; assay type: toxicity, organism-based; set-up: dose 100 mg/kg, route intraperitoneal; conditions: in vivo; outline: as §3
Rattus norvegicus [24] = assay: Anticonvulsant activity in po dosed Sprague-Dawley rat assessed as protection against maximal electroshock-induced seizures measured after 0.25 to 4 hrs; assay type: functional
Outline: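 Male Sprague-Dawley rats, 100–150 g, dosed orally at 30 mg/kg. Maximal electroshock (60-cycle alternating current) applied at time points after dosing. Scored as animals protected/animals tested.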

Mus musculus [25] = assay: Toxicity in albino CF1 mouse assessed as proconvulsant activity at 30 to 300 mg/kg, ip after 0.5 to 4 hrs; assay type: organism-based; set-up: route intraperitoneal; conditions: in vivo; outline: as §4

Compound	Activity (Mus musculus [2])	Activity (Mus musculus [9])	Activity (Mus musculus [11])	Activity (Mus musculus [13])	ED50 (Mus musculus [15]) [mg/kg]	Activity (Mus musculus [16])	Activity (Mus musculus [18])	Activity (Mus musculus [20])	ED50 (Mus musculus [21]) [mg/kg]	Activity (Mus musculus [22])	Activity (Mus musculus [23])	other results
O=C1OCCC1N1CCN(c2cccc(C(F)(F)F)c2)CC1 (racemic)	inactive	Active	Non-toxic	Active	1.3	Non-toxic	inactive	inactive	0.8	Toxic	Non-toxic	Activity (Rattus norvegicus [1]): Non-toxic; Activity (Rattus norvegicus [3]): Non-toxic; Activity (Mus musculus [4]): 149%; Activity (Rattus norvegicus [5]): Active; Activity (Rattus norvegicus [6]): Toxic; Activity (Rattus norvegicus [7]): Non-toxic; Activity (Rattus norvegicus [8]): inactive; Activity (Rattus norvegicus [10]): Active; Activity (Rattus norvegicus [12]): inactive; Activity (Rattus norvegicus [14]): Non-toxic; Activity (Rattus norvegicus [17]): inactive; Activity (Mus musculus [19]): 81%; ED50 (Rattus norvegicus [24]): 112 mg/kg
O=C1OCCC1N1CCc2ccccc2C1 (racemic)	inactive	inactive	Non-toxic	inactive	32.4	Non-toxic	inactive	inactive	3.7	Non-toxic	Non-toxic	Activity (Mus musculus [25]): Toxic
